ChEMBL document CHEMBL5104168, “Design, synthesis, and antitumor study of a series of novel 1-Oxa-4-azaspironenone derivatives” (Bioorg Med Chem Lett, 2022)

Key:
[1] = system: A549; assay: Anticancer activity against human A549 cells assessed as inhibition of cell proliferation; format: functional, cell-based
[2] = system: HeLa; assay: Anticancer activity against human HeLa cells assessed as inhibition of cell proliferation; format: functional, cell-based
[3] = system: MDA-MB-231; assay: Anticancer activity against human MDA-MB-231 cells assessed as inhibition of cell proliferation; format: functional, cell-based
[4] = system: MDA-MB-231; assay: Induction of apoptosis in human MDA-MB-231 cells assessed as dead cells at 10 uM by Annexin V-FITC/propidium iodide staining based flow cytometric analysis (reference value: 0.68 %); format: functional
Summary of the method: (§1)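 MDA-MB-231 cells were cultured with compound at 10 μM. DMSO-treated cells served as the vehicle control and combretastatin A4 (10 μM) as the positive control. Cells were double-labelled with Annexin V-FITC and propidium iodide and analysed by flow cytometry. Population percentages were read from the quadrants: early-apoptotic, late-apoptotic and dead cells. Incubation time was not given.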

[5] = system: MDA-MB-231; assay: Induction of apoptosis in human MDA-MB-231 cells assessed as early apoptotic cells at 10 uM by Annexin V-FITC/propidium iodide staining based flow cytometric analysis (reference value: 4.66 %); format: functional; summary of the method: as §1
[6] = system: MDA-MB-231; assay: Induction of cell cycle arrest in human MDA-MB-231 cells assessed as accumulation of cells at G1 phase at 10 uM (reference value: 61.33 %); format: functional
[7] = system: MDA-MB-231; assay: Induction of apoptosis in human MDA-MB-231 cells assessed as viable cells at 10 uM by Annexin V-FITC/propidium iodide staining based flow cytometric analysis (reference value: 93.6 %); format: functional; settings: read-out: Activity
[8] = system: MDA-MB-231; assay: Induction of apoptosis in human MDA-MB-231 cells assessed as late apoptotic cells at 10 uM by Annexin V-FITC/propidium iodide staining based flow cytometric analysis (reference value: 1.02 %); format: functional; summary of the method: as §1
[9] = system: MDA-MB-231; assay: Induction of cell cycle arrest in human MDA-MB-231 cells assessed as accumulation of cells at S phase at 10 uM (reference value: 21.17 %); format: functional
[10] = system: MDA-MB-231; assay: Induction of cell cycle arrest in human MDA-MB-231 cells assessed as accumulation of cells at G2 phase at 10 uM (reference value: 16.5 %); format: functional
[11] = Cytotoxicity against HUVEC cells assessed as inhibition of cell growth; settings: human

SMILES | IC50 [1] [nM] | IC50 [2] [nM] | IC50 [3] [nM] | further results
O=C1C=CC2(OCC(=O)N2Cc2ccccc2Cl)C2CC12 (configuration not stated) | 660 | > 10000 | 420 | 
CCSC1CC(=O)CC(SCC)C12OCC(=O)N2Cc1ccc(C)cc1 (configuration not stated) | 2300 | 2410 | 1360 | 
Cn1c(CCCC(=O)O)nc2cc(N(CCCl)CCCl)ccc21 [BENDAMUSTINE] |  | > 20000 |  | 
O=C1C=CC2(OCC(=O)N2Cc2c(Cl)cccc2Cl)C2CC12 (configuration not stated) | 8830 | 1760 | 5520 | 
O=C1C=CC2(C=C1)OCC(=O)N2Cc1ccccc1Cl | 1050 | 360 | 70 | 
O=C1C=CC2(OCC(=O)N2Cc2ccc(Br)cc2)C2CC12 (configuration not stated) | 6090 | > 10000 | 1120 | 
O=C1C=CC2(OCC(=O)N2Cc2cccc(Cl)c2)C2CC12 (configuration not stated) | > 10000 | 1730 | 460 | 
COc1ccc(/C=C\c2cc(OC)c(OC)c(OC)c2)cc1O [COMBRETASTATIN A4] |  |  |  | Activity [4]: 0.35%; Activity [5]: 17.2%; Activity [6]: 10.16%; viability at 10 µM [7]: 77.7%; Activity [8]: 4.81%; Activity [9]: 32.46%; Activity [10]: 57.38%
CCSC1CC(=O)CC(SCC)C12OCC(=O)N2Cc1ccc(Cl)cc1 (configuration not stated) | > 10000 | 3920 | 260 | 
COC(=O)C(C(=O)OC)C1CC(=O)C=CC12OCC(=O)N2Cc1cccc(Cl)c1 (configuration not stated) | 260 | 340 | 250 | 
O=C1C=CC2(C=C1)OCC(=O)N2Cc1ccc([N+](=O)[O-])cc1 | 810 | 270 | 210 | 
O=C1C=CC2(C=C1)OCC(=O)N2Cc1cccc(Cl)c1 | 3010 | 370 | 110 | 
COC(=O)C(C(=O)OC)C1CC(=O)C=CC12OCC(=O)N2Cc1ccc(C)cc1 (configuration not stated) | 9250 | 410 | 340 | 
Cc1ccc(CN2C(=O)COC23C=CC(=O)C=C3)cc1 | 260 | 200 | 100 | 
O=C1C=CC2(C=C1)OCC(=O)N2Cc1ccc(Cl)cc1 | 1290 | 410 | 110 | IC50 [11]: 44600 nM
O=C1C=CC2(OCC(=O)N2Cc2ccc(Cl)cc2)C2CC12 (configuration not stated) | 6060 | > 10000 | 100 | Activity [4]: 0.72%; Activity [5]: 10.9%; Activity [6]: 53.57%; viability at 10 µM [7]: 85.4%; Activity [8]: 3%; Activity [9]: 19.28%; IC50 [11]: 83600 nM; Activity [10]: 27.16%
CCSC1=CC(=O)CC(SCC)C12OCC(=O)N2Cc1c(Cl)cccc1Cl (configuration not stated) | 9270 | 210 | 120 | 
COC(=O)C(C(=O)OC)C1CC(=O)C=CC12OCC(=O)N2Cc1ccc(Cl)cc1 (configuration not stated) | 9980 | 180 | 380 | 
O=C1C=CC2(C=C1)OCC(=O)N2Cc1ccc(Br)cc1 | 190 | 150 | 80 | 
O=C1C=CC2(OCC(=O)N2Cc2ccc([N+](=O)[O-])cc2)C2CC12 (configuration not stated) | > 10000 | 3860 | 1200 | 
COC(=O)C(C(=O)OC)C1CC(=O)C=CC12OCC(=O)N2Cc1ccc(Br)cc1 (configuration not stated) | 2550 | 1060 | 1230 | 
O=C1C=CC2(C=C1)OCC(=O)N2Cc1c(Cl)cccc1Cl | 4950 | 290 | 120 | 
